Only some compounds are listed: those with a hit (about 4.9% of all), similar ones and a draw of the others.
STAT1 activator – STAT1 signaling activation; actives 2.6% (n = 200,000); AID 932; activation (% of control), % at 5.5 µM; NIH 3T3 STAT1-luciferase reporter, IFN-gamma, luminescence; 100% = IFN-gamma alone, no compound;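 active = activation above the screen-wide mean activation plus 3 SD, cut at about 130% in these data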;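 note: raw ratio to IFN-gamma control signal so 100% means no change and 0% no light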
APP 5'UTR act – activates APP 5'UTR luciferase reporter; SH-SY5Y APP 5'UTR luciferase reporter, luminescence; zero percent = DMSO vehicle wells; activation, % at 2 µM; actives 1% (n = 190,000); AID 1276;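 active = activation above a set limit, based on mean plus 3 SD of controls, cut at about 140% in these data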
STAT1 blocker – reduces IFN-gamma driven STAT1 reporter signal; NIH 3T3 STAT1-luciferase reporter, luminescence; inhibition, % at 5.5 µM; actives 0.35% (n = 200,000); AID 920;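 active = inhibition above a set limit, the mean inhibition across all tested compounds plus 3 SD, cut at about 34% in these data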;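 note: 0% = IFN-gamma with DMSO and 100% = IFN-gamma with 300 µM nifuroxazide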
STAT3 activator – activators of IL-6 induced STAT3 signaling | U3A cells, IL-6 STAT3-luciferase reporter, luminescence; 100% = signal with IL-6 EC80 alone | activation (% of control), % at 5.6 µM | actives 0.91% (n = 190,000) | AID 871;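 active = activation above the screen-wide mean of compound activation plus 3 SD, cut at about 130% in these data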;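 note: 0% = background luminescence of wells with medium and substrate only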
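System – human U3A cells carrying STAT3-luciferase construct · Probe or stimulus – Interleukin-6, 33 ng/mL · Schedule – compound 1 h, then IL-6 6 h at 37 °C · Signal – luminescence from STAT3-driven luciferase reporter · Evaluation – percent of IL-6-only median luminescence · Benchmarks – IL-6-only high control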
STAT3 inh-1 – STAT3 signaling inhibition | U3A cells, IL-6 STAT3-luciferase reporter, luminescence; host cell line lacks STAT1 | inhibition, % at 5.5 µM | actives 0.89% (n = 190,000) | AID 862;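 active = inhibition above the mean inhibition across all screened compounds plus 3 SD, cut at about 44% in these data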;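 note: 0% = DMSO only wells and 100% = 100 µM nifuroxazide control wells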
NF-kB expr up – NF-kB expression increase, human neuronal cells; NF-kB reporter expression; stronger effect = higher value; fold change at 12.5 µM; actives 1.6% (n = 190,000); in the data active = fold change above about 3.3
STAT3 inh-2 – STAT3 inhibition, confirmation assay | U3A cells, IL-6 STAT3 luciferase reporter, luminescence; cell line lacks STAT1 | inhibition, % at 5.7 µM | shares compounds with STAT3 inh-1 | actives 45% (n = 1,200);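 active = inhibition above the hit cutoff computed for the primary STAT3 screen, cut at about 44% in these data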;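 note: 0% = IL-6 plus DMSO and 100% = IL-6 plus nifuroxazide control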
NFkB inh 2 – NF-kappaB inhibition in STAT3 inhibitor counter-screen; AID 1308; shares compounds with STAT3 inh-1; actives 36% (n = 1,200); HEK293T NF-kB luciferase reporter, TNF-alpha induced; inhibition, % at 5.7 µM;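 active = inhibition above the mean of solvent-only control wells plus 3 SD, cutoff set per campaign, cut at about 13% in these data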;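 note: 0% = TNF-alpha with DMSO and 100% = TNF-alpha with MG high control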
STAT1 inh 2 – counter-screen for STAT3 inhibitors: STAT1 inhibition | shares compounds with STAT3 inh-1 | NIH 3T3 STAT1-luciferase reporter, IFN-gamma induced, luminescence | inhibition, % at 5.7 µM | actives 27% (n = 1,200) | AID 1317;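 active = inhibition above the mean plus 3 SD of solvent-only control wells, limit set per screening run, cut at about 16% in these data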;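 note: 0% = DMSO with IFN-gamma and 100% = nifuroxazide control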
Active calls of the source: *; / = not tested or not shown.

SMILES	STAT1 activator	APP 5'UTR act	STAT1 blocker	STAT3 activator	STAT3 inh-1	NF-kB expr up	STAT3 inh-2	NFkB inh 2	STAT1 inh 2
CCOC(=O)/C(C#N)=C/c1cn(CCC(=O)O)nc1-c1cccc(Br)c1	106	14	-7	107	-2	1	/	/	/
Nc1nnc(SCC(=O)c2cccc([N+](=O)[O-])c2)s1	94	11	5	106	-3	1.3	/	/	/
COc1cc(OC)cc(C(=O)Nc2ccc(-c3nc4ccccc4o3)cc2)c1	92	3	9	65	46*	0.44	45*	3	12
CCOC(=O)C1CCCCN1C(=O)CCc1c(C)nc2cc(-c3ccccc3)nn2c1C (centres undefined)	98	-52	3	65	49*	0.48	28	5	-14
COc1ccc(Nc2nc(N3CCCCC3)c3ccccc3n2)cc1	82	9	19	63	47*	0.75	49*	5	27*
Cc1ccoc1C(=O)Nc1ccc(CC(=O)O)cc1	75	-79	27	52	57*	0.58	51*	27*	14
O=C(Nc1nccs1)c1ccc(S(=O)(=O)NCC2CCCCC2)cc1	95	-7	5	45	71*	1.1	55*	11	3
CC(C)=CCN1CCN(Cc2cnc(C)s2)CC1CCO (centres undefined)	102	1	-3	99	5	1.1	/	/	/
CCN(Cc1ccncc1)C(=O)C1CCN(S(=O)(=O)c2cccs2)CC1	98	-10	2	94	8	0.91	/	/	/
O=C(c1ccccc1)c1cnc(-c2ccc(Cl)cc2)s1	116	123	-18	64	48*	6.6*	21	-15	-70
Cn1c(-c2ccccc2)cnc1SCC(=O)N1CCCCC1	80	108	22	47	66*	1.9	41	0	-46
COc1ccc(NC(=O)CCCc2c[nH]c3ccccc23)cc1OC	110	-15	-11	102	-5	1.2	/	/	/
COc1ccc(Nc2nc(-c3c(C)nc4ncccn34)cs2)cc1	73	-94	29	94	13	1	/	/	/
CCOc1ccccc1NC(=O)CN(c1ccc(OC)cc1OC)S(=O)(=O)c1ccccc1[N+](=O)[O-]	90	15	9	108	-8	0.72	/	/	/
O=C(Nc1cccc(O)c1)c1noc2c1CCCCC2	91	114	9	31	83*	3.1	72*	29*	6
CC[n+]1c(C=C2C=C(C)OC(C)=C2)sc2ccccc21	74	-9	29	31	84*	0.85	85*	27*	4
Cc1ccc2nc(NC(=O)c3cccs3)sc2c1	129*	163*	-30	44	70*	11*	34	-7	-129
COc1ccc(CCNC(=O)C/C(C)=N/NC(=O)C23CC4CC(CC(C4)C2)C3)cc1OC	113	30	-15	98	0	0.62	/	/	/
CC1=[N+](C)c2c(ccc3cccnc23)C1(C)C	71	-20	30	67	42	0.6	/	/	/
O=C(CN1C2=NCCCN2c2ccccc21)c1ccc([N+](=O)[O-])cc1	96	8	5	103	-1	0.77	/	/	/
CCOC(=O)CSc1n[nH]c(NC(C)=O)n1	96	-10	3	98	8	1	/	/	/
O=C(Nc1ccc2oc(-c3ccccc3)nc2c1)c1ccncc1	105	28	-6	67	46*	1.1	35	3	-8
Cc1ccc(C)c(NC(=O)C2=CCN(S(=O)(=O)c3ccc(F)cc3)CC2)c1	100	6	-1	101	-2	1.1	/	/	/
O=C(Nc1nc(-c2cccs2)cs1)c1ccc(Cl)cc1	119	19	-22	92	10	1.6	/	/	/
CC(C)C(=O)Nc1ccc(NC(=O)c2ccccn2)cn1	92	101	9	60	53*	1.9	16	-22	-42
SMILES	STAT1 activator	APP 5'UTR act	STAT1 blocker	STAT3 activator	STAT3 inh-1	NF-kB expr up	STAT3 inh-2	NFkB inh 2	STAT1 inh 2
Cc1nn(Cc2c(F)c(F)c(F)c(F)c2F)c(C)c1NC(=O)c1cccc(COc2ccc(Cl)cc2)c1	108	50	-8	109	-3	1.9	/	/	/
Brc1ccc(-c2nc(-c3ccccn3)no2)o1	67	92	36*	41	75*	2.7	33	-4	-48
Cc1cc(CN(C)C(=O)c2cc(COc3ccc4ncccc4c3)on2)on1	80	1	21	55	58*	0.9	56*	19*	19*
COc1ccc(-n2cc(C(=O)c3ccc4ccccc4c3O)cn2)cc1	104	-12	-5	104	-3	1.1	/	/	/
COC(=O)c1cccnc1-n1c(=O)c2cccnc2n(Cc2cccc(C(F)(F)F)c2)c1=O	103	1	-4	101	0	1	/	/	/
CCCCN=CC1=C(O)C(C(=O)OC)C(C)(C)CC1=O (centres undefined)	95	-4	5	98	8	0.97	/	/	/
COC(=O)c1ccc(-c2nc3cc(Cl)c(N)cc3s2)cc1	146*	142*	-48	25	87*	1.6	69*	31*	-4
CC(CCCC(C)(C)O)NC(=O)c1cc(COc2ccc3ncccc3c2)on1 (centres undefined)	71	4	30	50	63*	0.93	63*	21*	24*
COc1ccc(C(=O)N2CCC(c3ccccc3)CC2)c(OC)c1OC	91	-6	8	92	11	1.1	/	/	/
COc1cccc(CC(=O)n2nc(N)c3cc4ccc(OC)cc4nc32)c1	99	-13	1	68	46*	1.2	36	-14	8
C=CCn1c(=O)/c(=C/c2ccc(F)cc2)s/c1=C(\C#N)c1nnc2n1CCCCC2	103	6	-4	96	14	0.93	/	/	/
C#CC(CC)(CC)NC(=O)Nc1ccccc1C(=O)OC	98	16	1	111	1	0.97	/	/	/
O=C(NC(=S)N1CCOCC1)c1ccc([N+](=O)[O-])cc1	104	18	-5	103	-5	0.94	/	/	/
